Assay results published in ChEMBL document CHEMBL1135248, “Synthesis and evaluation of pseudopeptide analogues of a specific CXCR4 inhibitor, T140: the insertion of an (E)-alkene dipeptide isostere into the betaII'-turn moiety” (Bioorg Med Chem Lett, 2002).
Where “and” joins values, the source holds several entries; their conditions need not be identical. Identical values can stand only once.

Experiments:
MT4 [1] = test: Cytotoxicity based on the reduction of the viability of mock-infected MT-4 cells using the MTT method; type: functional, Homo sapiens
How it was run: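 Mock-infected MT-4 cells were exposed to compound. Loss of viability was read by the MTT method, and CC50 was derived. Values are the mean of at least three experiments.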

[2] = Selectivity index (SI) is determined as the ratio of CC50/EC50; type: functional
How it was run: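 Ratio of CC50 to EC50, both taken from MTT read-outs in MT-4 cells: mock-infected cells for CC50 and HIV-1 IIIB-infected cells for EC50. Each value is the mean of at least three experiments.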

[3] = molecular target: T1, C-X-C chemokine receptor type 4 (Homo sapiens, UniProt P61073); test: (§1) Inhibitory activity based on the inhibition of [Ca2+] mobilization induced by human SDF-1alpha stimulation through CXCR4
T1 sequence (P61073 whole entry): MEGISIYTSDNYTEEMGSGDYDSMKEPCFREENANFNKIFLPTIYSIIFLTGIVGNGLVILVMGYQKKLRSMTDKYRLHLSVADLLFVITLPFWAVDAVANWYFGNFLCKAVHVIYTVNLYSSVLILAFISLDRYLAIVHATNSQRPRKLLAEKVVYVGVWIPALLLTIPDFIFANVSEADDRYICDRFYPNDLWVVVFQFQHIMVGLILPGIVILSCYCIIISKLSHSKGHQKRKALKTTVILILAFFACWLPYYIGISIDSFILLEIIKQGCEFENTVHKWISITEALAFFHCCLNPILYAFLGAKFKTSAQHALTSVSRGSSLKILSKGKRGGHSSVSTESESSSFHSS
How it was run: (§2)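 CHO cells transfected with CXCR4 were loaded with Fura-2-AM for 1–2 h and then pretreated with analogue. Recombinant human SDF-1α was added 3 min later. [Ca2+]i rise was measured spectrofluorometrically by a modified Fura-2 method, and IC50 was derived from inhibition of mobilization. Values are the mean of two experiments.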

[4] = molecular target: T1, C-X-C chemokine receptor type 4; test: as §1; how it was run: as §2; remark: listed apart in the source
MT4 [5] = test: Anti-HIV activity based on the protection against HIV-induced cytopathogenicity in MT-4 cells using MTT method; type: functional, cell-based, Homo sapiens
How it was run: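 MT-4 cells challenged with the X4 strain HIV-1 IIIB. Protection from virus-induced cytopathogenicity was read by the MTT method, and EC50 was derived. Values are the mean of at least three experiments.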

| SMILES | CC50 (MT4 [1]) | CC50 (MT4 [1]; Homo sapiens, MT4) [nM] | SI [2] | other results |
| --- | --- | --- | --- | --- |
| C[C@H]1/C=C\[C@@H](CCCCN)NC(=O)[C@H](CCCCN)NC(=O)[C@H](CCCN=C(N)N)NC(=O)[C@H](Cc2ccc(O)cc2)NC(=O)[C@@H](NC(=O)[C@H](Cc2ccc3ccccc3c2)NC(=O)[C@H](CCCN=C(N)N)NC(=O)[C@@H](N)CCCN=C(N)N)CSSC[C@@H](C(=O)N[C@@H](CCCN=C(N)N)C(N)=O)NC(=O)[C@H](CCCNC(N)=O)NC(=O)[C@H](CCCN=C(N)N)NC(=O)[C@H](Cc2ccc(O)cc2)NC1=O [listing 1 of 2 here] | 58000 nM | 57000 | – | – |
| C[C@H]1/C=C\[C@@H](CCCCN)NC(=O)[C@H](CCCCN)NC(=O)[C@H](CCCN=C(N)N)NC(=O)[C@H](Cc2ccc(O)cc2)NC(=O)[C@@H](NC(=O)[C@H](Cc2ccc3ccccc3c2)NC(=O)[C@H](CCCN=C(N)N)NC(=O)[C@@H](N)CCCN=C(N)N)CSSC[C@@H](C(=O)N[C@@H](CCCN=C(N)N)C(=O)O)NC(=O)[C@H](CCCNC(N)=O)NC(=O)[C@H](CCCN=C(N)N)NC(=O)[C@H](Cc2ccc(O)cc2)NC1=O [listing 1 of 2 here] | 67000 nM and 270000 nM | – | – | – |
| C[C@H]1/C=C\[C@@H](CCCCN)NC(=O)[C@H](CCCCN)NC(=O)[C@@H](CCCN=C(N)N)NC(=O)[C@H](Cc2ccc(O)cc2)NC(=O)[C@@H](NC(=O)[C@H](CSC23C[C@H]4C[C@@H](C2)C[C@@H](C3)C4)NC(=O)[C@H](CCCN=C(N)N)NC(=O)[C@@H](N)CCCN=C(N)N)CSSC[C@@H](C(=O)N[C@@H](CCCN=C(N)N)C(N)=O)NC(=O)C(CCCNC(N)=O)NC(=O)[C@@H](CCCN=C(N)N)NC(=O)[C@H](Cc2ccc(O)cc2)NC1=O (some centres not stated) | – | – | 6900 and 3300 | – |
| C[C@H]1/C=C\[C@@H](CCCCN)NC(=O)[C@H](CCCCN)NC(=O)[C@H](CCCN=C(N)N)NC(=O)[C@H](Cc2ccc(O)cc2)NC(=O)[C@@H](NC(=O)[C@H](Cc2ccc3ccccc3c2)NC(=O)[C@H](CCCN=C(N)N)NC(=O)[C@@H](N)CCCN=C(N)N)CSSC[C@@H](C(=O)N[C@@H](CCCN=C(N)N)C(N)=O)NC(=O)[C@H](CCCNC(N)=O)NC(=O)[C@H](CCCN=C(N)N)NC(=O)[C@H](Cc2ccc(O)cc2)NC1=O [listing 2 of 2 here] | – | – | – | IC50 [3]: 10 nM; IC50 [4]: 5 nM; EC50 (MT4 [5]; mt4): 4.7 nM and 1.9 nM |
| C[C@H]1/C=C\[C@@H](CCCCN)NC(=O)[C@H](CCCCN)NC(=O)[C@H](CCCN=C(N)N)NC(=O)[C@H](Cc2ccc(O)cc2)NC(=O)[C@@H](NC(=O)[C@H](CSCc2ccccc2)NC(=O)[C@H](CCCN=C(N)N)NC(=O)[C@@H](N)CCCN=C(N)N)CSSC[C@@H](C(=O)N[C@@H](CCCN=C(N)N)C(N)=O)NC(=O)[C@H](CCCNC(N)=O)NC(=O)[C@H](CCCN=C(N)N)NC(=O)[C@H](Cc2ccc(O)cc2)NC1=O | 59000 nM | 54000 | – | – |
| C[C@H]1/C=C\[C@@H](CCCCN)NC(=O)[C@H](CCCCN)NC(=O)[C@H](CCCNC(=N)N)NC(=O)[C@H](Cc2ccc(O)cc2)NC(=O)[C@@H](NC(=O)[C@H](Cc2ccc3ccccc3c2)NC(=O)[C@H](CCCNC(=N)N)NC(=O)[C@@H](N)CCCN=C(N)N)CSSC[C@@H](C(=O)N[C@@H](CCCNC(=N)N)C(=O)O)NC(=O)[C@H](CCCNC(N)=O)NC(=O)[C@H](CCCNC(=N)N)NC(=O)[C@H](Cc2ccc(O)cc2)NC1=O | – | – | – | IC50 [3]: 7.3 nM; IC50 [4]: 6.9 nM |
| C[C@H]1/C=C\[C@@H](CCCCN)NC(=O)[C@H](CCCCN)NC(=O)[C@@H](CCCN=C(N)N)NC(=O)[C@H](Cc2ccc(O)cc2)NC(=O)[C@@H](NC(=O)[C@H](Cc2ccc3ccccc3c2)NC(=O)[C@H](CCCN=C(N)N)NC(=O)[C@@H](N)CCCN=C(N)N)CSSC[C@@H](C(=O)N[C@@H](CCCN=C(N)N)C(N)=O)NC(=O)C(CCCNC(N)=O)NC(=O)[C@@H](CCCN=C(N)N)NC(=O)[C@H](Cc2ccc(O)cc2)NC1=O (some centres not stated) | – | – | 12000 and 31000 | – |
| C[C@H]1/C=C\[C@@H](CCCCN)NC(=O)[C@H](CCCCN)NC(=O)[C@@H](CCCN=C(N)N)NC(=O)[C@H](Cc2ccc(O)cc2)NC(=O)[C@@H](NC(=O)[C@H](Cc2ccc3ccccc3c2)NC(=O)[C@H](CCCN=C(N)N)NC(=O)[C@@H](N)CCCN=C(N)N)CSSC[C@@H](C(=O)N[C@@H](CCCN=C(N)N)C(=O)O)NC(=O)C(CCCNC(N)=O)NC(=O)[C@@H](CCCN=C(N)N)NC(=O)[C@H](Cc2ccc(O)cc2)NC1=O (some centres not stated) | – | – | > 220000 and 140000 | – |
| C[C@H]1/C=C\[C@@H](CCCCN)NC(=O)[C@H](CCCCN)NC(=O)[C@H](CCCN=C(N)N)NC(=O)[C@H](Cc2ccc(O)cc2)NC(=O)[C@@H](NC(=O)[C@H](Cc2ccc3ccccc3c2)NC(=O)[C@H](CCCN=C(N)N)NC(=O)[C@@H](N)CCCN=C(N)N)CSSC[C@@H](C(=O)N[C@@H](CCCN=C(N)N)C(=O)O)NC(=O)[C@H](CCCNC(N)=O)NC(=O)[C@H](CCCN=C(N)N)NC(=O)[C@H](Cc2ccc(O)cc2)NC1=O [listing 2 of 2 here] | – | – | – | EC50 (MT4 [5]; mt4): < 0.3 nM and 1.9 nM |
| Cc1cn([C@H]2C[C@H](N=[N+]=[N-])[C@@H](CO)O2)c(=O)[nH]c1=O [ZIDOVUDINE] | – | 12000 | 35000 | EC50 (MT4 [5]; Homo sapiens, MT4): 0.3 nM |
